Data set [1] has as its target T1, P2Y purinoceptor 2 (Homo sapiens, UniProt P41231). Briefly: Agonist activity at human P2Y purinoceptor 2 expressed in human 1321N1 cells assessed as increase in intracellular calcium concentration by spectrofluorimetry. Type of data set: functional, cell-based.
The nature of data set [2]: Stability of the compound assessed as human e-NPP1-mediated hydrolysis at pH 8.5 after 20 mins by HPLC analysis. The data set is classed as ADME. To be noted: buffer, pH 8.5, 20 min; for Drug degradation: 20 min. Put shortly:
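Human NPP1 preparation preincubated 3 min at 37 °C in 1 mM CaCl2, 200 mM NaCl, 10 mM KCl, 100 mM Tris, pH 8.5. Started with 0.2 mM dinucleotide solution (added volume) and stopped after 20 min in ice-cold perchloric acid. Neutralised with KOH, then NMP formation followed by HPLC. Percent substrate hydrolysed is the mean of two experiments run in triplicate.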

Another data set deals with P2Y purinoceptor 1 (Meleagris gallopavo, UniProt P49652). Briefly: Agonist activity at turkey P2Y purinoceptor 1 expressed in human 1321N1 cells assessed as increase in intracellular calcium concentration by spectrofluorimetry. Type of data set: functional, cell-based.
Sequence of P2Y purinoceptor 1 (P49652 whole entry): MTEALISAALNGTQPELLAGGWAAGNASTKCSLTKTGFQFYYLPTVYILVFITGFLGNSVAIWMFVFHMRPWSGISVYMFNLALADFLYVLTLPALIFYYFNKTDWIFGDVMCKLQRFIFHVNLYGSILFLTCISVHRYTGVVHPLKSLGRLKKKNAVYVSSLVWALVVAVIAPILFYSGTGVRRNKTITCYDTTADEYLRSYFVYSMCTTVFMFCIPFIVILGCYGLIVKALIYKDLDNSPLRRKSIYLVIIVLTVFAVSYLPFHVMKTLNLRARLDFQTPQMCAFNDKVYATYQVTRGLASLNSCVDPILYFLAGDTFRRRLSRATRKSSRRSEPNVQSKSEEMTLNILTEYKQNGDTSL
Another data set has as its target P2Y purinoceptor 6 (Rattus norvegicus, UniProt Q63371). Briefly: Agonist activity at rat P2Y purinoceptor 6 expressed in human 1321N1 cells assessed as increase in intracellular calcium concentration by spectrofluorimetry. The data set is classed as functional, cell-based. Particulars: read-out: EC50. Put shortly: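 1321N1 astrocytoma cells lacking endogenous P2Y receptors, stably transfected with turkey P2Y1, human P2Y2, human P2Y4 or rat P2Y6, grown in DMEM with 5% FBS, penicillin/streptomycin and 500 µg/mL G-418. Fura-2-loaded cell suspensions were exposed at 37 °C in 10 mM Hepes-buffered saline, pH 7.4, with 1 mM CaCl2 and 1 mM MgCl2. Peak [Ca2+]i rise by dual-excitation spectrofluorometry across concentrations; EC50 from curve fits; three experiments on separate days per subtype.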

Data set [3] deals with T1, P2Y purinoceptor 2. Briefly: Antagonist activity at human P2Y purinoceptor 2 expressed in human 1321N1 cells assessed as inhibition of UTP-induced increase in intracellular calcium concentration by spectrofluorimetry. Type of data set: functional, cell-based. Put shortly:
(§1)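 Fura-2-loaded 1321N1 transfectants (turkey P2Y1, human P2Y2/P2Y4, rat P2Y6) in Hepes-buffered saline, pH 7.4, at 37 °C. Analogues were tested against equimolar reference agonist: 2-MeS-ADP for P2Y1, UTP for P2Y2/4, UDP for P2Y6. Blockade of the [Ca2+]i rise was followed by dual-excitation spectrofluorometry.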

For data set [4], the target named is P2Y purinoceptor 1 (Meleagris gallopavo) (UniProt P49652). Briefly: Antagonist activity at turkey P2Y purinoceptor 1 expressed in human 1321N1 cells assessed as inhibition of 2-Sme-ADP-induced increase in intracellular calcium concentration by spectrofluorimetry. Type of data set: functional, cell-based. Put shortly:
as §1

Data set [5] has as its target P2Y purinoceptor 6 (Rattus norvegicus) (UniProt Q63371). Briefly: Antagonist activity at rat P2Y purinoceptor 6 expressed in human 1321N1 cells assessed as inhibition of UDP-induced increase in intracellular calcium concentration by spectrofluorimetry. The data set is classed as functional, cell-based. Put shortly:
as §1

Data set [6] concerns the target T2, P2Y purinoceptor 4 (Homo sapiens, UniProt P51582). Briefly: Antagonist activity at human P2Y purinoceptor 4 expressed in human 1321N1 cells assessed as inhibition of UTP-induced increase in intracellular calcium concentration by spectrofluorimetry. Type of data set: functional, cell-based. Put shortly: as §1
The target of data set [7] is T2, P2Y purinoceptor 4. Briefly: Agonist activity at human P2Y purinoceptor 4 expressed in human 1321N1 cells assessed as increase in intracellular calcium concentration by spectrofluorimetry. The data set is classed as functional, cell-based. Particulars: read-out: EC50. Put shortly: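 1321N1 astrocytoma cells (no endogenous P2Y receptors) stably expressing hP2Y4, grown in DMEM with 5% FBS, penicillin/streptomycin and 500 μg/mL G-418. Fura-2-loaded cell suspensions; compounds applied at various concentrations, 37 °C, 10 mM Hepes-buffered saline pH 7.4 with 1 mM CaCl2/MgCl2. Peak [Ca2+]i rise by dual-excitation fluorometry gives EC50; UTP reference agonist; three experiments on separate days.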

Activity calls are given as the source filed them. The rule behind the calls is not given here.

T1 sequence (P41231 whole entry): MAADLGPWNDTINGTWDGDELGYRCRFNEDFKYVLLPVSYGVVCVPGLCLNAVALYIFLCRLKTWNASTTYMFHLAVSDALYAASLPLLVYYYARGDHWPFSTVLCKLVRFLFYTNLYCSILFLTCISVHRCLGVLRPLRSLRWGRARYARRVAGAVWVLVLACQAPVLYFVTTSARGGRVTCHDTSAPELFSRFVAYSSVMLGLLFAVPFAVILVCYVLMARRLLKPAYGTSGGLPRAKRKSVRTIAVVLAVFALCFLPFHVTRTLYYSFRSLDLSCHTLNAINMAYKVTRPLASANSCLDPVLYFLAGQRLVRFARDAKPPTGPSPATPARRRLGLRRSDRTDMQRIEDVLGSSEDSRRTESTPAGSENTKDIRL
Sequence of P2Y purinoceptor 1 (Meleagris gallopavo) (P49652 whole entry): as the sequence (P49652 whole entry) above
Sequence of P2Y purinoceptor 6 (Rattus norvegicus) (Q63371 whole entry): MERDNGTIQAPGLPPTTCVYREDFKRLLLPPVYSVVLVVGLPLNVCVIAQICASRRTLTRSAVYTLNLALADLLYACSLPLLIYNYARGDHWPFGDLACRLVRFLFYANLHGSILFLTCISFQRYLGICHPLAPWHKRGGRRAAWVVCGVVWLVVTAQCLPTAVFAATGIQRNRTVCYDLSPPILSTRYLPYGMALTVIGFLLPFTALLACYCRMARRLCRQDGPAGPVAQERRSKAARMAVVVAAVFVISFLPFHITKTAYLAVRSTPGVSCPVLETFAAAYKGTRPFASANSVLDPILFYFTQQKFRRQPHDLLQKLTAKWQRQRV
Sequence of P2Y purinoceptor 6 (Q63371 whole entry): as above
T2 sequence (P51582 whole entry): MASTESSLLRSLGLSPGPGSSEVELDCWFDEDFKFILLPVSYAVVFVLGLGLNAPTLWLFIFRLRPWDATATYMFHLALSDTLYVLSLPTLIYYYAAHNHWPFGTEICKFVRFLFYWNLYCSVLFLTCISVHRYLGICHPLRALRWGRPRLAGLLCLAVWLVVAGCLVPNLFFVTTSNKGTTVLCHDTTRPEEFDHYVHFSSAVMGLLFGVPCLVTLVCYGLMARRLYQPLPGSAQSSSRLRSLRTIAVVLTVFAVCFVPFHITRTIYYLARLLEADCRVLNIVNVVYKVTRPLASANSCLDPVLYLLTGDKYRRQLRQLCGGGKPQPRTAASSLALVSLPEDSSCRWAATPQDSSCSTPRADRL

`BP(=O)(OC[C@H]1O[C@@H](n2cnc3c(N)ncnc32)[C@H](O)[C@@H]1O)OP(=O)(O)OP(=O)(O)OP(=O)(O)OC[C@H]1O[C@@H](n2cnc3c(N)ncnc32)[C@H](O)[C@@H]1O.CCCCN(CCCC)CCCC.CCCCN(CCCC)CCCC.CCCCN(CCCC)CCCC.CCCCN(CCCC)CCCC` (stereo in doubt; 12B) [listing 1 of 2 here]: the EC50 worked out at 64.2 µM on P2Y purinoceptor 2 [1] (read-out: EC50) and 6.9 µM at P2Y purinoceptor 1 (read-out: EC50). Also, the Drug degradation in [2] is reported as 17%.
As to `BP(=O)(OC[C@H]1O[C@@H](n2ccc(=O)[nH]c2=O)[C@H](O)[C@@H]1O)OP(=O)(O)OP(=O)(O)OC[C@H]1O[C@@H](n2ccc(=O)[nH]c2=O)[C@H](O)[C@@H]1O.CCCCN(CCCC)CCCC.CCCCN(CCCC)CCCC.CCCCN(CCCC)CCCC` (stereo in doubt; 11B), on P2Y purinoceptor 6, the EC50 was determined as 0.3 µM. For the same molecule, in data set [2], the Drug degradation stood at 6%.
In the case of `BP(=O)(OP(=O)(O)OC[C@H]1O[C@@H](n2ccc(=O)[nH]c2=O)[C@H](O)[C@@H]1O)OP(=O)(O)OP(=O)(O)OC[C@H]1O[C@@H](n2cnc3c(N)ncnc32)[C@H](O)[C@@H]1O.CCCCN(CCCC)CCCC.CCCCN(CCCC)CCCC.CCCCN(CCCC)CCCC.CCCCN(CCCC)CCCC` (stereo in doubt; 9B) [listing 1 of 2 here], the result (on P2Y purinoceptor 2 [3]; in data set [4]; in data set [5]; on P2Y purinoceptor 4 [6]) was inactive.
For `BP(=O)(OC[C@H]1O[C@@H](n2cnc3c(N)ncnc32)[C@H](O)[C@@H]1O)OP(=O)(O)OP(=O)(O)OP(=O)(O)OC[C@H]1O[C@@H](n2cnc3c(N)ncnc32)[C@H](O)[C@@H]1O.CCCCN(CCCC)CCCC.CCCCN(CCCC)CCCC.CCCCN(CCCC)CCCC.CCCCN(CCCC)CCCC` (stereo in doubt; 12A), the outcome (on P2Y purinoceptor 2 [3]; in [4]; in data set [5]; at P2Y purinoceptor 4 [6]) was inactive.
In the case of `BP(=O)(OP(=O)(O)OC[C@H]1O[C@@H](n2ccc(=O)[nH]c2=O)[C@H](O)[C@@H]1O)OP(=O)(O)OP(=O)(O)OC[C@H]1O[C@@H](n2cnc3c(N)ncnc32)[C@H](O)[C@@H]1O.CCCCN(CCCC)CCCC.CCCCN(CCCC)CCCC.CCCCN(CCCC)CCCC.CCCCN(CCCC)CCCC` (stereo in doubt; 9B) [listing 2 of 2 here], the figures for the EC50 at P2Y purinoceptor 6, at P2Y purinoceptor 2 [1] (1321-n1) and at P2Y purinoceptor 1 (read-out: EC50) were 11.7 µM, “Not Active” and 0.81 µM, respectively. In addition, in data set [2], the Drug degradation amounted to 3.3%.
With `BP(=O)(OC[C@H]1O[C@@H](n2cnc3c(N)ncnc32)[C@H](O)[C@@H]1O)OP(=O)(O)OP(=O)(O)OC[C@H]1O[C@@H](n2cnc3c(N)ncnc32)[C@H](O)[C@@H]1O.CCCCN(CCCC)CCCC.CCCCN(CCCC)CCCC.CCCCN(CCCC)CCCC` (stereo in doubt; 10B) [listing 1 of 2 here], the Drug degradation in [2] turned out to be 4.4%. Further, the EC50 at P2Y purinoceptor 1 (read-out: EC50) turned out to be 0.8 µM.
Turning to `BP(=O)(OC[C@H]1O[C@@H](n2cnc3c(N)ncnc32)[C@H](O)[C@@H]1O)OP(=O)(O)OP(=O)(O)OC[C@H]1O[C@@H](n2cnc3c(N)ncnc32)[C@H](O)[C@@H]1O.CCCCN(CCCC)CCCC.CCCCN(CCCC)CCCC.CCCCN(CCCC)CCCC` (stereo in doubt; 10A), the outcome (at P2Y purinoceptor 2 [3]; in data set [4]; in data set [5]; at P2Y purinoceptor 4 [6]) was inactive.
In the case of `BP(=O)(OC[C@H]1O[C@@H](n2cnc3c(N)ncnc32)[C@H](O)[C@@H]1O)OP(=O)(O)OP(=O)(O)OC[C@H]1O[C@@H](n2cnc3c(N)ncnc32)[C@H](O)[C@@H]1O.CCCCN(CCCC)CCCC.CCCCN(CCCC)CCCC.CCCCN(CCCC)CCCC` (stereo in doubt; 10B) [listing 2 of 2 here], the result (at P2Y purinoceptor 2 [3]; in data set [4]; in data set [5]; on P2Y purinoceptor 4 [6]) was inactive.
With `BP(=O)(OP(=O)(O)OC[C@H]1O[C@@H](n2cnc3c(N)ncnc32)[C@H](O)[C@@H]1O)OP(=O)(O)OP(=O)(O)OC[C@H]1O[C@@H](n2ccc(=O)[nH]c2=O)[C@H](O)[C@@H]1O.CCCCN(CCCC)CCCC.CCCCN(CCCC)CCCC.CCCCN(CCCC)CCCC.CCCCN(CCCC)CCCC` (stereo in doubt; 8B) [listing 1 of 2 here], the result (on P2Y purinoceptor 2 [3]; in [4]; in data set [5]; on P2Y purinoceptor 4 [6]) was inactive.
For `BP(=O)(OP(=O)(O)OC[C@H]1O[C@@H](n2cnc3c(N)ncnc32)[C@H](O)[C@@H]1O)OP(=O)(O)OP(=O)(O)OC[C@H]1O[C@@H](n2ccc(=O)[nH]c2=O)[C@H](O)[C@@H]1O.CCCCN(CCCC)CCCC.CCCCN(CCCC)CCCC.CCCCN(CCCC)CCCC.CCCCN(CCCC)CCCC` (stereo in doubt; 8B) [listing 2 of 2 here], the EC50 is 1.92 µM on P2Y purinoceptor 6, 64.2 µM on P2Y purinoceptor 2 [1] (read-out: EC50) and 6.9 µM on P2Y purinoceptor 1 (read-out: EC50). Moreover, in [2], the Drug degradation was 2.1%.
Regarding `Nc1ncnc2c1ncn2[C@@H]1O[C@H](COP(=O)(O)OP(=O)(O)OP(=O)(O)OP(=O)(O)OP(=O)(O)OC[C@H]2O[C@@H](n3cnc4c(N)ncnc43)[C@H](O)[C@@H]2O)[C@@H](O)[C@H]1O`, in data set [2], the Stability result was “Unstable”.
For the molecule `BP(=O)(OP(=O)(O)OC[C@H]1O[C@@H](n2cnc3c(N)ncnc32)[C@H](O)[C@@H]1O)OP(=O)(O)OP(=O)(O)OC[C@H]1O[C@@H](n2cnc3c(N)ncnc32)[C@H](O)[C@@H]1O.CCCCN(CCCC)CCCC.CCCCN(CCCC)CCCC.CCCCN(CCCC)CCCC.CCCCN(CCCC)CCCC` (stereo in doubt; 6B), the Drug degradation in data set [2] worked out at 2.1%. Further, on P2Y purinoceptor 1 (read-out: EC50), the EC50 was found to be 4.3 µM.
`BP(=O)(OP(=O)(O)OC[C@H]1O[C@@H](n2ccc(=O)[nH]c2=O)[C@H](O)[C@@H]1O)OP(=O)(O)OP(=O)(O)OC[C@H]1O[C@@H](n2ccc(=O)[nH]c2=O)[C@H](O)[C@@H]1O.CCCCN(CCCC)CCCC.CCCCN(CCCC)CCCC.CCCCN(CCCC)CCCC.CCCCN(CCCC)CCCC` (stereo in doubt; 7B): the EC50 was 0.98 µM on P2Y purinoceptor 6 and “Not Active” at P2Y purinoceptor 2 [1] (1321-n1). The Drug degradation in [2] came out at 3.5%.
For the molecule `BP(=O)(OC[C@H]1O[C@@H](n2ccc(=O)[nH]c2=O)[C@H](O)[C@@H]1O)OP(=O)(O)OP(=O)(O)OC[C@H]1O[C@@H](n2ccc(=O)[nH]c2=O)[C@H](O)[C@@H]1O.CCCCN(CCCC)CCCC.CCCCN(CCCC)CCCC.CCCCN(CCCC)CCCC` (stereo in doubt; 11A), the outcome (at P2Y purinoceptor 2 [3]; in [4]; in data set [5]; on P2Y purinoceptor 4 [6]) was inactive.
With `BP(=O)(OC[C@H]1O[C@@H](n2ccc(=O)[nH]c2=O)[C@H](O)[C@@H]1O)OP(=O)(O)OP(=O)(O)OP(=O)(O)OC[C@H]1O[C@@H](n2ccc(=O)[nH]c2=O)[C@H](O)[C@@H]1O.CCCCN(CCCC)CCCC.CCCCN(CCCC)CCCC.CCCCN(CCCC)CCCC.CCCCN(CCCC)CCCC` (stereo in doubt; 13B), the concentration for a half-maximal effect (EC50) is 3.9 µM on P2Y purinoceptor 6, 16.8 µM at P2Y purinoceptor 4 [7] and 24.6 µM on P2Y purinoceptor 2 [1] (read-out: EC50). The Drug degradation in data set [2] worked out at 11.3%.
For `BP(=O)(OC[C@H]1O[C@@H](n2cnc3c(N)ncnc32)[C@H](O)[C@@H]1O)OP(=O)(O)OP(=O)(O)OP(=O)(O)OC[C@H]1O[C@@H](n2cnc3c(N)ncnc32)[C@H](O)[C@@H]1O.CCCCN(CCCC)CCCC.CCCCN(CCCC)CCCC.CCCCN(CCCC)CCCC.CCCCN(CCCC)CCCC` (stereo in doubt; 12B) [listing 2 of 2 here], the result (on P2Y purinoceptor 2 [3]; in data set [4]; in data set [5]; on P2Y purinoceptor 4 [6]) was inactive.
`BP(=O)(OC[C@H]1O[C@@H](n2ccc(=O)[nH]c2=O)[C@H](O)[C@@H]1O)OP(=O)(O)OP(=O)(O)OP(=O)(O)OC[C@H]1O[C@@H](n2ccc(=O)[nH]c2=O)[C@H](O)[C@@H]1O.CCCCN(CCCC)CCCC.CCCCN(CCCC)CCCC.CCCCN(CCCC)CCCC.CCCCN(CCCC)CCCC` (stereo in doubt; 13A): the figures for the half-maximal effective concentration (EC50) on P2Y purinoceptor 6, on P2Y purinoceptor 4 [7] and on P2Y purinoceptor 1 (1321-n1) were 36.1 µM, 9.4 µM and “Not Active”, respectively. Also, the Drug degradation in [2] is listed as 3.5%.

The record behind these values is ChEMBL document CHEMBL1949525, “Boranophosphate isoster controls P2Y-receptor subtype selectivity and metabolic stability of dinucleoside polyphosphate analogues” (J Med Chem, 2012).
